Reference: ChEMBL document CHEMBL2440064, “Synthesis and biological evaluation of 2-amino-5-aryl-3-benzylthiopyridine scaffold based potent c-Met inhibitors” (Bioorg Med Chem, 2013)
Active and inactive are the calls of the source. The rule behind the calls is not given here.

Key:
[1] = target: T1, Hepatocyte growth factor receptor (Homo sapiens, UniProt P08581); test: Inhibition of c-Met in gefitinib-resistant human HCC827 cells assessed as inhibition of p44/42 phosphorylation at 0.5 uM after 2 hrs by Western blotting analysis; format: cell-based
T1 sequence (P08581 whole entry): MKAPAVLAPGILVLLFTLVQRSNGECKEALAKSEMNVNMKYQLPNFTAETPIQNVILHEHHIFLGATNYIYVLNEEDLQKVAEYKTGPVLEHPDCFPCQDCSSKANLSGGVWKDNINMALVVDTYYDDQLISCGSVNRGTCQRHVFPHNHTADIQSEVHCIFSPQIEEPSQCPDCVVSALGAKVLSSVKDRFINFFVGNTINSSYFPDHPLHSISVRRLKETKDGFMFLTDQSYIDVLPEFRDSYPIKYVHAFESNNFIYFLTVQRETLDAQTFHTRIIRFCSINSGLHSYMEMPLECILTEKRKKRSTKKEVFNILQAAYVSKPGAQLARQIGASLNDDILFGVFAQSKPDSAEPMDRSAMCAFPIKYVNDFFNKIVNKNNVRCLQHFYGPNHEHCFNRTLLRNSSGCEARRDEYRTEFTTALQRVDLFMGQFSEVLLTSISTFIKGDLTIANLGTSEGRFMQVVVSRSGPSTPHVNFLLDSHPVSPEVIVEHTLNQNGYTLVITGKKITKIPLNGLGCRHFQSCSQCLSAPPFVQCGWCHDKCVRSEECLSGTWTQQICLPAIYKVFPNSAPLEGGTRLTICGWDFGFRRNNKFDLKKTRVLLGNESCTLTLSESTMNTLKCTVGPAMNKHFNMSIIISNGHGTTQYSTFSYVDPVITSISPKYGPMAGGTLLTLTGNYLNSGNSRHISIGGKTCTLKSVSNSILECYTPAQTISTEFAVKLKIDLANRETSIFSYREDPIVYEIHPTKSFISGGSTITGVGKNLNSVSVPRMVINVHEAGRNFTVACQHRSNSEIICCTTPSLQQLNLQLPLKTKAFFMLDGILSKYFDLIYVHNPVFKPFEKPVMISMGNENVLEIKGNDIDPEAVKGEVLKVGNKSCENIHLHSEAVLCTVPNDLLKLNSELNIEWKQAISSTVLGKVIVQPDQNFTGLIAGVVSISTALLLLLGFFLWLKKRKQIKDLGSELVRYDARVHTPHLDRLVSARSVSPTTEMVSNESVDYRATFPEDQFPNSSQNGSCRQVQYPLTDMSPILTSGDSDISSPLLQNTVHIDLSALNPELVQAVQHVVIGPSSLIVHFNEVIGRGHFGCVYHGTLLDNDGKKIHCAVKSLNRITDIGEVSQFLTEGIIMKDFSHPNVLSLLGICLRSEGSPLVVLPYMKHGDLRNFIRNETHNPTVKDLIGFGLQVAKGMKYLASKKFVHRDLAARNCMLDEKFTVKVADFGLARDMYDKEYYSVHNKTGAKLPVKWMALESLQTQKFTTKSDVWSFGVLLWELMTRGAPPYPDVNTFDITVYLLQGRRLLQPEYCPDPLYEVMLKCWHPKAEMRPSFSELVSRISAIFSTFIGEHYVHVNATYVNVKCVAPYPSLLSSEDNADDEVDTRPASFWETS
Outline: (§1)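 Cells grown to exponential phase, treated with compound 2 h at 37°C, lysed in 1× SDS sample buffer, resolved on 10% SDS-PAGE and transferred to nitrocellulose for immunoblotting.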

[2] = target: T1, Hepatocyte growth factor receptor; test: Inhibition of c-Met phosphorylation in gefitinib-resistant human HCC827 cells at 0.5 uM after 2 hrs by Western blotting analysis; format: cell-based; outline: as §1
[3] = target: T1, Hepatocyte growth factor receptor; test: Inhibition of c-Met in gefitinib-resistant human HCC827 cells assessed as inhibition of AKT phosphorylation at 0.5 uM after 2 hrs by Western blotting analysis; format: cell-based; outline: as §1
[4] = target: T1, Hepatocyte growth factor receptor; test: Inhibition of c-Met in human SNU5 cells assessed as inhibition of p44/42 phosphorylation at 0.16 to 20 uM after 2 hrs by Western blotting analysis; format: cell-based; details: SNU-5; outline: as §1
Ephrin type-B receptor 2 = Ephrin type-B receptor 2 (Homo sapiens, UniProt P29323); test: Inhibition of EPHB2 (unknown origin) using poly (Glu, Tyr) 4:1 as substrate after 60 mins by ELISA
Chain of Ephrin type-B receptor 2 (P29323 whole entry): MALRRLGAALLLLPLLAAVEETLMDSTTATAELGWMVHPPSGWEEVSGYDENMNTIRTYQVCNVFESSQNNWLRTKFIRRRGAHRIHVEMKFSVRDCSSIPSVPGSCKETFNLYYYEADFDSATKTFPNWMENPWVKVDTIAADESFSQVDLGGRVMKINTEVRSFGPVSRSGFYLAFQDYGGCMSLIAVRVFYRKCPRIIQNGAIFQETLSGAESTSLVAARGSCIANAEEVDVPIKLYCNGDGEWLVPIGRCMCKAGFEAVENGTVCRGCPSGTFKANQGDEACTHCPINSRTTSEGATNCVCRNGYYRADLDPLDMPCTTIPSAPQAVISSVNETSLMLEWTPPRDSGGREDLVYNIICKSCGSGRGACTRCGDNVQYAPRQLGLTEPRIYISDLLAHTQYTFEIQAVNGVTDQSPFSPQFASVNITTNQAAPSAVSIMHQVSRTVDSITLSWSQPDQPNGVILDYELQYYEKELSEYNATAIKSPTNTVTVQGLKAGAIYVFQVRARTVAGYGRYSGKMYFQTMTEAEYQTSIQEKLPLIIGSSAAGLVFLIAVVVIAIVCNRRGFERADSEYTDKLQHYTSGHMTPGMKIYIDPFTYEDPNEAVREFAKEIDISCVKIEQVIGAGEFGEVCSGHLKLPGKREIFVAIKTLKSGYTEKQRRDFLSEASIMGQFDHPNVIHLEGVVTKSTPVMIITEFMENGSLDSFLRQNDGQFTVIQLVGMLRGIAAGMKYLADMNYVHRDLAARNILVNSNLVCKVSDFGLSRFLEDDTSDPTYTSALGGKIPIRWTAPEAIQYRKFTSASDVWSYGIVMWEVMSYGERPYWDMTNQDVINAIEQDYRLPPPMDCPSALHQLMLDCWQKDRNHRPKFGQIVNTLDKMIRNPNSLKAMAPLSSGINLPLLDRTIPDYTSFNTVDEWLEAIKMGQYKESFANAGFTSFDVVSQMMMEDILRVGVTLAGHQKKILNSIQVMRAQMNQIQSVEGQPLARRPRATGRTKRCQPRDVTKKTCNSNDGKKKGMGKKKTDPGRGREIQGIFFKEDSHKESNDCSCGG
Outline: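 ELISA on wells precoated with 20 µg/mL poly(Glu,Tyr)4:1. Purified kinase with 10 µmol/L ATP in 50 mM HEPES pH 7.4, 50 mM MgCl₂, 0.5 mM MnCl₂, 0.2 mM Na₃VO₄, 1 mM DTT; 1% DMSO vehicle. 60 min at 37°C. Phosphotyrosine detected with PY99 antibody, then HRP anti-mouse IgG and o-phenylenediamine/H₂O₂, A490. Inhibition = [1−(A490/A490 control)]×100%; IC50 from curves.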

SMILES: C[C@@H](Sc1cc(-c2cnn(C3CCNCC3)c2)cnc1N)c1c(Cl)ccc(F)c1Cl
- inhibition [1]: inactive
- inhibition [2]: Active
- inhibition [3]: inactive
- inhibition [4]: Active
- IC50 (Ephrin type-B receptor 2): > 1 µM
